An excerpt weighted towards active compounds, which were near 1.5% of everything screened.
CXCR6 block: inhibitors of human CXCR6 receptor; CHO-K1 PathHunter CXCR6 beta-arrestin, luminescence; inhibition, % at 20 µM; actives 0.36% (n = 360,000); in the data active = inhibition above about 34%, passing the limit was not always enough;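 also: antagonist mode with CXCL16 agonist at 10 nM final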
EBI2 block: EBI2 (human) antagonism; P32249; EBI2 beta-arrestin recruitment, luminescence, 7a,25-OHC stimulated; inhibition, % at 5 µM; actives 0.81% (n = 360,000); AID 651636; in the data active = inhibition above about 38%;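 also: enzyme fragment complementation signal reports receptor beta-arrestin coupling in cells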
Target sequence (P32249 whole entry, looked up, the tested form may be a part): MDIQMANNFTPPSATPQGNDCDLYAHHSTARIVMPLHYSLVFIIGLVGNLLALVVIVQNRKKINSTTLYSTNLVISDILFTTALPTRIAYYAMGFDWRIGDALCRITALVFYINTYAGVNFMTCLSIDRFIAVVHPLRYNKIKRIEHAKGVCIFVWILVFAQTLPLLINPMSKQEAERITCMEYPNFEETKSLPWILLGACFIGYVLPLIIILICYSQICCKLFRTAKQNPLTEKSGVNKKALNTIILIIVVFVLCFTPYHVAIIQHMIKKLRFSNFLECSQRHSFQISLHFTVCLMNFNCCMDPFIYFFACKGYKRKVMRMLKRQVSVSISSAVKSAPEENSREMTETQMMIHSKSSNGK
APJ antag: antagonists of human APJ apelin receptor. CHO-K1 APJ beta-arrestin complementation, luminescence. actives 0.32% (n = 330,000). P35414. inhibition, % at 20 µM;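 active = inhibition above about 40% at 20 µM, limit read from the data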;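 also: cells challenged with 10 nM apelin-13 agonist together with compound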
APJ ag: APJ receptor agonism; P35414; CHO-K1 APJ PathHunter beta-arrestin, luminescence; 0% DMSO wells, 100% apelin; activation, % at 20 µM; actives 0.11% (n = 330,000); AID 2520;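 active = activation more than six SD over the plate average, tested at 20 µM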
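Material: CHO-K1 APJ beta-arrestin complementation cell line; Input: cell density 1000 per well; Incubation: compound stimulation 90 min at 25 °C, detection 60 min; Signal: luminescence from split beta-galactosidase complementation, Galacton Star/Emerald II substrate; Controls: DMSO-only wells as negative, 10 nM Apelin-13 as positive control.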
CCR6 antagonist: antagonists of human CCR6 receptor; P51684; CHO-K1 CCR6 PathHunter beta-arrestin, luminescence, CCL20-stimulated; inhibition, % at 20 µM; actives 0.49% (n = 340,000);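 active = compounds whose inhibition of the agonist-driven luminescence signal at 20 µM reaches about 50%, limit read from the data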;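 also: cells stimulated with CCL20 at 14 nM final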
APJ ag conf: confirmation of human APJ apelin receptor agonists; CHO-K1 APJ PathHunter beta-arrestin, luminescence; activation, % at 20 µM; shares compounds with APJ ag; AID 2764; actives 10% (n = 310);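 active = activation above 40%, taking the highest of four retests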
Numbers stand for hits; i = inactive; nt = not tested or not shown.

SMILES	CXCR6 block	EBI2 block	APJ antag	APJ ag	CCR6 antagonist	APJ ag conf
C#CCOCCOCCOCCNc1nc(N2CCN(C(=O)CCCCCCCCCCNC(=O)[C@H]([C@@H](C)CC)n3cc(CCCCCN)nn3)CC2)nc(N2CCN(C(=O)CCCCCCCCCCNC(=O)[C@H]([C@@H](C)CC)n3cc(CCCCN=C(N)N)nn3)CC2)n1	i	i	i	51.0	nt	i
CCC(C)CN1C(=O)CSCC1(C)C(=O)NC(C)C (stereo unspecified)	nt	i	nt	nt	nt	nt
Cc1cccc(N2CCN(C(=O)c3ccccc3OCc3c(C)noc3C)CC2)c1C	i	i	i	i	i	nt
COc1cccc(CC(NC(C)=O)C(=O)NC2CCN(C(=O)c3ccc(Cl)cc3)CC2)c1 (stereo unspecified)	i	i	i	i	i	nt
N#Cc1ccccc1Sc1ccccc1C(=O)Nc1ccc2ccccc2c1	i	i	i	i	i	nt
C=CCSc1nc(O)c(CC)c(=O)n1C(C)CC (stereo unspecified)	i	i	i	76.3	i	49.1
CCCCCCc1cc2cc(-c3nnc(-c4ccccc4OC)o3)c(=O)oc2cc1O	i	i	i	i	i	nt
COc1ccc(COC(=O)C2=C(C)NC(=O)NC2c2ccc(F)cc2)cc1 (stereo unspecified)	i	i	i	23.1	i	i
O=C(Nc1ccc(N2CCN(C(=O)c3ccco3)CC2)c(Cl)c1)c1cc2ccccc2o1	i	i	i	17	i	i
COc1ccccc1N=c1c2c([N+](=O)[O-])cc([N+](=O)[O-])cc2n(O)n1-c1ccccc1OC	nt	nt	i	15	nt	i
CCCCCSc1nncc(=O)[nH]1	i	i	i	i	i	nt
CC(=O)c1c(C)[nH]c(C(=O)OCc2cc(-c3ccco3)on2)c1C	i	i	i	12.9	i	i
CCCCNc1c(-c2cccc(-c3ccc(OC)cc3)c2)nc2ccc(C)cn12	i	i	i	52.3	i	i
Oc1ccccc1CNc1ccc(Br)cn1	i	i	i	18	i	i
N/C(=N\OC(=O)c1cc(Br)ccc1Cl)c1cccnc1	i	i	i	11.0	i	i
Cc1ccc(/C(CSc2nccn2-c2ncc(C(F)(F)F)cc2Cl)=N\O)cc1	i	i	i	i	i	nt
CCCC(=O)N1CCN(c2ccc(NC(=O)c3cc4ccccc4o3)cc2Cl)CC1	i	i	i	30	i	i
COC(=O)c1cnc(Oc2ccc(NC(=O)NC(=O)c3ccccc3Cl)cc2)cc1C(F)(F)F	i	i	i	19.6	i	i
CC(=O)c1c(C)[nH]c(C(=O)OCC(=O)Nc2cc(Cl)ccc2[N+](=O)[O-])c1C	i	i	i	16.8	i	i
COc1ccc(CCN2CCC(Nc3nc4ccccc4n3Cc3ccc(F)cc3)CC2)cc1	i	i	i	31.9	i	i
CC1=C/C(=N\OS(=O)(=O)c2ccccc2)C(C)=CC1=O	i	i	i	108.8	i	86.5
N/C(=N\OC(=O)c1ccc2ccccc2c1)c1ccccc1Cl	i	i	i	43.5	i	i
CC1(C)c2[nH]c3ccccc3c2C[C@H]2C(=O)N(CCCCCO)CC(=O)N21	i	i	i	i	i	nt
CC(=O)Oc1ccc(N2C(=O)C3C4C=CC(CO)(O4)C3C2=O)cc1 (stereo unspecified)	i	i	i	i	i	nt
CC(C)C(=O)Nc1ncc(Cc2ccccc2Cl)s1	i	i	i	i	i	nt
SMILES	CXCR6 block	EBI2 block	APJ antag	APJ ag	CCR6 antagonist	APJ ag conf
O=[N+]([O-])c1cccnc1S(=O)(=O)c1ccccc1	i	i	i	i	i	nt
CCc1cc(=O)oc2c(C)c(OC(C)C(=O)NCCCn3ccnc3)ccc12 (stereo unspecified)	i	i	i	i	i	nt
CCC(Oc1ccccc1)C(=O)Nc1cc(C(F)(F)F)ccc1N1CCOCC1 (stereo unspecified)	i	i	i	i	i	nt
CCCCCCc1cc2cc(-c3nnc(-c4cc(OC)c(OC)c(OC)c4)o3)c(=O)oc2cc1O	nt	nt	i	16.5	i	53.9
NC(N)=N/N=C(\N=Nc1ccccc1)c1cccc2cccnc12	i	i	nt	nt	i	nt
CC1CCN(CC(=O)N(C)c2c(N)n(Cc3ccccc3)c(=O)[nH]c2=O)CC1	i	i	i	i	i	nt
Cc1ccc2nc(/C(C#N)=C\c3ccc([N+](=O)[O-])o3)[nH]c2c1	i	i	i	95	i	i
CC(C)CN(C(=O)COc1ccccc1C(=O)NCc1ccccc1)C1CCS(=O)(=O)C1 (stereo unspecified)	i	i	nt	nt	nt	nt
COc1nc(NC2OC(CO)C(O)C(O)C2O)c(N)c(=O)[nH]1 (stereo unspecified)	i	i	nt	nt	i	nt
N/C(=N/OC(=O)c1cccc([N+](=O)[O-])c1)c1cccc([N+](=O)[O-])c1	i	i	i	26	i	i
O=C(N/N=C/c1c[nH]c2ccccc12)c1sc2ccccc2c1Cl	i	i	i	i	i	nt
CCN1C(=O)N[C@@H](c2ccco2)C(C(=O)OC)=C1C	i	i	i	i	i	nt
N/C(=N\OC(=O)c1cccc(F)c1)c1cccc([N+](=O)[O-])c1	i	i	i	15	i	i
N#C/C(=C\c1ccc([N+](=O)[O-])o1)c1nc2ccccc2[nH]1	nt	nt	i	42	i	i
COc1ccc(CNC(=O)CN(Cc2ccc(OC)cc2)C(=O)CCC(=O)Nc2ccccn2)cc1	i	i	i	i	i	nt
COc1ccccc1-n1c(SC)nc(O)cc1=O	i	i	i	66	i	88
CC(C)(C)OC(=O)NCCCCCc1cn([C@@H](CO)C(=O)NCCCCCCCCCCC(=O)N2CCN(C(=O)OC(C)(C)C)CC2)nn1	i	i	i	45.0	i	52.0
COc1ccc(C(=O)O/N=C(\N)Cc2ccc([N+](=O)[O-])cc2)c(OC)c1	i	i	i	21	i	i
COc1ccc(C/C(N)=N/OC(=O)c2cccc([N+](=O)[O-])c2)cc1	i	i	i	18	i	i
CC1Sc2ccc(S(=O)(=O)CCC(=O)N3CCc4ccccc43)cc2NC1=O (stereo unspecified)	i	i	i	i	i	nt
CC(=O)c1c(C)[nH]c(C(=O)OCc2cccc(Cl)c2)c1C	i	i	i	i	i	nt
O=C(CSc1n[nH]c(=O)n1C1CC1)Nc1cc(Cl)ccc1Oc1ccccc1	i	i	i	12	i	i
Brc1ccc(NCc2cccc3ccccc23)nc1	i	i	i	i	i	nt
CC1=NNC(=O)/C1=C\c1cn(-c2ccccc2)nc1-c1cccs1	i	68	i	26	i	i
CS(=O)(=O)N(CC(=O)N1CCCC1)c1cc(C(F)(F)F)ccc1Cl	i	i	i	i	i	nt

Screening results (PubChem)
